This note sets out measurements from ChEMBL document CHEMBL4513216, “Probing the Open Global Health Chemical Diversity Library for Multistage-Active Starting Points for Next-Generation Antimalarials” (ACS Infect Dis, 2020).

This data set can be described thus: Toxicity liver stage against HepG2, at 10uM. In kind it is cell-based. Details: test concentration 10 uM, cell line HepG2-A16-CD81EGFP. The settings on record: human, HepG2-A16-CD81EGFP cells; read-out: INHIBITION
Put shortly:
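Uninfected HepG2-A16-CD81EGFP cells, 3 × 10^3 per well, 1536-well, plated on prespotted compound at 10 μM final, parasite-free screening media added to match infected plates; puromycin 10 μM positive, DMSO 0.5% negative; run in parallel with 48 h PbLuc assay at 37 °C, 5% CO2; viability by CellTiter-Glo luminescence, normalized to controls.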
On to `Cc1cccc(CN2CC[C@@H]3[C@@H]2CCN3C(=O)Cc2cccs2)n1`, for which the cytotoxicity at 10 µM is -114%.
The figure for `Cc1noc(CSc2ccc(C(F)(F)F)cn2)n1` is -12.5%; for `COc1ccc(CNC(=O)NCCCNS(C)(=O)=O)cc1OC` it is -10.6%.
On to `CC(C)N1CCN(C(=O)c2csc3nc(-c4ccc(Cl)cc4)cn23)CC1`, for which the cytotoxicity at 10 µM turned out to be 1.98%.
The figure for `COCc1nc(N(C)C)ncc1C(=O)Nc1ccn(C)n1` is -0.782%; for `Cc1noc(C)c1CNC(=O)C1(NS(C)(=O)=O)CCCCC1` it is 6.55%; for `COc1ccc(CNC(=O)Nc2cccnc2N2CCCC2)cc1OC` it is -24.6%.
With `NCCN1C(=O)CC[C@H]2CN(Cc3ccc4occc4c3)CC[C@H]21`, the cytotoxicity at 10 µM is -1.14%.
Take `COCCn1cc(NC(=O)NC(C)c2ccc(Cl)s2)cn1` (stereo not given): the cytotoxicity at 10 µM was found to be 7.25%.
The figure for `Cn1nccc1-c1cc(C2CCN(S(C)(=O)=O)CC2)ccn1` is -28.2%.
The figure for `NC(=O)c1cc2c(nc1Oc1cccc(CN3CCCC3)c1F)CCC2` is -1.47%.
As for `COCC(=O)N1CC[C@H]2[C@H]1CCN2CC(C)C`, the cytotoxicity at 10 µM worked out at 1.18%.
The figure for `O=C(O)C1CCN(C(=O)CCn2ccc3cc(Br)ccc32)CC1` is 15.5%; for `Cc1ncc(CN2CCC(c3nc(O)cc(-c4ccsc4)n3)CC2)cn1` it is -11.8%; for `Cc1nccn1C1CCCN(C(=O)c2cccc(-n3cccc3)c2)C1` (stereo not given) it is -23%.
Consider `Cc1cnc(CN(C)C2CCN(CC(=O)N(C)c3nccs3)C2)o1` (stereo not given), for which the cytotoxicity at 10 µM is -4.1%.
As for `Cc1nnc(N2CCCC3(CN(c4ccccn4)CCO3)C2)o1` (stereo not given), the figure is -98.8%.
For the compound `CCS(=O)(=O)N1CCC(Nc2ccc(C#N)cc2F)CC1`, the cytotoxicity at 10 µM amounted to 5.65%.
As for `CC(=O)N1CC(=O)N(c2cnn(C)c2)CC12CCN(Cc1ccoc1)C2` (stereo not given), the cytotoxicity at 10 µM was -9.81%.
As to `CNS(=O)(=O)CCn1cc(-c2ccc(OC)c(OC)c2)nn1`, the cytotoxicity at 10 µM is 1.9%.
With `CS(=O)(=O)N1CCC(c2nnc(CN3CCCC3)n2C2CC2)CC1`, the cytotoxicity at 10 µM was -6.6%.
Consider `CCOc1ccc(Cl)cc1NC(=O)N1CCC(n2cncn2)CC1`, for which the cytotoxicity at 10 µM was 4.93%.
As for `COc1ccc2c(c1)OCC(CNC1CCc3nc(C)nn3C1)=C2` (stereo not given), the figure is 1.84%; as for `CC(C)NC(=O)[C@H]1C[C@@H]2[C@@H](C1)OCCN2CC1CC1`, -6.13%.
As to `COc1ccccc1C1SCC(=O)Nc2n[nH]cc21` (stereo not given), the cytotoxicity at 10 µM is -1.84%.
On to `Cc1nc(CC(C)C)cc(C(=O)N2C[C@@H](N(C)C)[C@H](C(C)C)C2)n1`, for which the cytotoxicity at 10 µM is 9.26%.
Regarding `CCN1CCC(NC(=O)CN2CCCC2Cn2nc(C)nc2C)CC1` (stereo not given), the cytotoxicity at 10 µM was -12.7%.
Turning to `CC(C(N)=O)N(C)CCCc1cc(-c2ccc(F)cc2)n(C)n1` (stereo not given), the cytotoxicity at 10 µM is -4.87%.
Regarding `CCCn1nccc1NC(=O)CN1CCOC(Cn2cc(C)cn2)C1` (stereo not given), the cytotoxicity at 10 µM was 1.88%.
Turning to `CN(Cc1noc(C2CC2)n1)C1CCN(Cc2nnc(C3CC3)o2)C1` (stereo not given), the cytotoxicity at 10 µM is -5.28%.
Regarding `COc1ccc(Cl)c(NCC(=O)NCC(=O)N2CCCC2)c1`, the cytotoxicity at 10 µM is -5.7%.
`CCc1nc(NS(=O)(=O)c2ccc(F)cc2Cl)no1`: the cytotoxicity at 10 µM was 0.528%.
With `CC(Cc1ccco1)NC(=O)Nc1cnn(CC(N)=O)c1` (stereo not given), the cytotoxicity at 10 µM worked out at 7.82%.
For `COc1cc(CCC(=O)NC2CCN(C)CC2)ccc1OCC(F)(F)F`, the cytotoxicity at 10 µM is -8.82%.
On to `Cc1nc[nH]c1CN1CCc2nc3scc(C)c3c(=O)n2CC1`, for which the cytotoxicity at 10 µM was -35.7%.
With `CCCC(C(=O)NC1CCN(S(C)(=O)=O)CC1)n1cccc1` (stereo not given), the cytotoxicity at 10 µM is -3.71%.
`Cc1ccc(CN2Cc3c(C(=O)N4CCN(C)CC4)nn(C)c3C2)s1`: the cytotoxicity at 10 µM is -6.77%.
With `COc1cc(CNC(=O)C(C)SC)cc(Br)c1OC` (stereo not given), the cytotoxicity at 10 µM was found to be 0.247%.
As for `CCc1nnc(Sc2nn3cc(C)nc3s2)n1C`, the cytotoxicity at 10 µM was -3.64%.
For `O=C1CC(Nc2ccc3nccnc3n2)CN1c1ccccc1` (stereo not given), the cytotoxicity at 10 µM is -7.76%.
Turning to `N#Cc1c(Cl)nsc1N1CCN(CC2CC2)CC1`, the cytotoxicity at 10 µM came to 28.5%.
On to `CCc1ccc2occ(CC(=O)N3CCC4(CCCN(C)C4=O)C3)c2c1` (stereo not given), for which the cytotoxicity at 10 µM is -14.5%.
Consider `Cn1cc(NS(=O)(=O)c2ccc(C(F)(F)F)cc2)ccc1=O`, for which the cytotoxicity at 10 µM turned out to be 6.08%.
As to `Cc1cccc(CN2CC[C@@H]3[C@@H]2CCN3C(=O)c2ccoc2C)n1`, the cytotoxicity at 10 µM is -3.99%.
For the compound `CCN(Cc1ccc(F)cc1Cl)C1CCS(=O)(=O)C1` (stereo not given), the cytotoxicity at 10 µM worked out at 14.9%.
As for `CC(C)N1CCCC(Cc2cncc(Br)c2)CC1` (stereo not given), the figure is -7.5%; as for `Cc1nc(O)cc(CCNc2nc(N(C)C)nc(C)c2C)n1`, -3.03%.
As for `COc1cccc(CNc2c(O)c(=O)c2=O)c1`, the cytotoxicity at 10 µM worked out at 5.78%.
Regarding `COC(C)c1cccc(NCc2cccs2)c1` (stereo not given), the cytotoxicity at 10 µM is -8.94%.
With `CCCc1cc(C(=O)N2CCOC(c3nc(-c4cccs4)no3)C2)no1` (stereo not given), the cytotoxicity at 10 µM was 8.37%.
In the case of `CC(C)NC(=O)N1CC[C@@H]2[C@@H]1CC(=O)N2Cc1cccnc1`, the cytotoxicity at 10 µM came to 4.67%.
The figure for `CCN1CC(C(=O)NCc2noc(Cc3ccccc3)n2)CCC1=O` (stereo not given) is -4.7%; for `CC(C)c1ncc(CN2C[C@@H](CN3CCCCC3)[C@@H](CO)C2)cn1` it is -10.2%.
As to `CN1CC(=O)N(c2ccccc2)CC12CCN(Cc1nccn1C)C2` (stereo not given), the cytotoxicity at 10 µM is -1.17%.
As for `O=C(c1ccc(F)cc1F)N1CCN(C(=O)C2CCCCC2)CC1`, the figure is -0.876%; as for `Cc1cc(C)n(CC2CCCN2C(=O)c2ccc3[nH]cnc3c2)n1` (stereo not given), 3.18%; as for `CCNC(=O)C1(Cc2cc(-c3ccccc3)no2)CCCN(C(C)=O)C1` (stereo not given), 15.9%.
As for `CN(C)CCNC(=O)c1sc2ccccc2c1C1CCC(CN)CC1` (stereo not given), the figure is -15.3%; as for `COCCN1CCC2(COCCN(Cc3ccc4c(c3)OCO4)C2)C1` (stereo not given), -0.234%; as for `CC(=O)N1CCC2(CC1)C(=O)N(CC1CC1)c1ccccc12`, 11.2%.
Consider `CC(C)(C)c1cn(C[C@H]2CC3CCN2C[C@@H]3C(=O)NC2CC2)nn1` (stereo not given in full), for which the cytotoxicity at 10 µM is 9.46%.
Turning to `CN(C)S(=O)(=O)N1CC[C@]2(O)CCN(c3ncccn3)C[C@@H]2C1`, the cytotoxicity at 10 µM was determined as 5.74%.
Consider `O=C(Nc1ccc(F)cc1F)Nc1c[nH]c(=O)[nH]c1=O`, for which the cytotoxicity at 10 µM was -3.55%.
Regarding `CC(NC(=O)NCCn1ccnc1)c1ccc2c(c1)OCCO2` (stereo not given), the cytotoxicity at 10 µM was -9.44%.
`COc1c(CNCc2ccc(CS(C)(=O)=O)cc2)c(C)nn1C`: the cytotoxicity at 10 µM was -4.47%.
Consider `CCn1ncnc1C(C)Nc1cc(C2CC2)ncn1` (stereo not given), for which the cytotoxicity at 10 µM came to 2.33%.
In the case of `O=S(=O)(NCCC(O)c1cccs1)c1ccccc1Cl` (stereo not given), the cytotoxicity at 10 µM was 1.87%.
Regarding `CCC1(CC)CC(=O)N(CC(O)c2cc(F)ccc2F)C1=O` (stereo not given), the cytotoxicity at 10 µM is -4.42%.
As to `CC(C)NC(=O)C1CCN(c2snc3ccccc23)CC1`, the cytotoxicity at 10 µM is -8.18%.
In the case of `Cc1nc(C2CCCN2C(=O)CCOCc2ccccc2)no1` (stereo not given), the cytotoxicity at 10 µM is -2.4%.
On to `CC(=O)NCc1cncc(C2CCCN2C2CCOCC2)n1` (stereo not given), for which the cytotoxicity at 10 µM was determined as 2.15%.
`Cc1ccc(CN2CC[C@@H]3OCCN(Cc4ccncc4)[C@H]3CC2)s1`: the cytotoxicity at 10 µM amounted to 6.84%.
In the case of `CN(C)C(=O)[C@H]1C[C@H]2CN(C(=O)NCC3CCCCC3)C[C@@H]1O2`, the cytotoxicity at 10 µM is -0.572%.
On to `COCCNC(=O)CN1CCCC1c1c(C)nn(C)c1Cl` (stereo not given), for which the cytotoxicity at 10 µM was -0.185%.
For `CC(C)(C)c1nccc(N2CCCCC2CNS(C)(=O)=O)n1` (stereo not given), the cytotoxicity at 10 µM is -2.84%.
Regarding `COc1cc(NC(=O)CCn2nc(-c3cccs3)oc2=O)cc(OC)c1`, the cytotoxicity at 10 µM was 2.9%.
The figure for `NCc1ccc(Oc2cccc(Cl)c2Cl)cc1` is 7.25%; for `CC(NC(=O)NCCCn1cccn1)c1ccncc1` (stereo not given) it is 15.3%.
Consider `COCC(=O)N1CC(C(=O)NCC2CC2)C2(CCOCC2)C1` (stereo not given), for which the cytotoxicity at 10 µM was -105%.
Regarding `N#Cc1cc(C#N)c(SCC(=O)NCc2ccc(F)cc2)nc1N`, the cytotoxicity at 10 µM was determined as 0.0723%.
With `O=C(NCCc1cc2nc(-c3ccncc3)ccn2n1)C1CC1`, the cytotoxicity at 10 µM was determined as 5.82%.
Regarding `Cc1ccc(N2CC[C@H]3O[C@@H](C(=O)NCc4ccco4)CC[C@H]32)nn1`, the cytotoxicity at 10 µM was 2.03%.
As for `CC(C)CCN(C)C(=O)c1nc(S(C)(=O)=O)n2ccccc12`, the figure is -9.91%.
As to `CN(Cc1ccc([S+](C)[O-])cc1)c1ccccn1` (stereo not given), the cytotoxicity at 10 µM is -7%.
Turning to `CN(C)C(=O)[C@@H]1CCO[C@@H]2CCN(c3ncccn3)C[C@H]21`, the cytotoxicity at 10 µM is 6.65%.
The figure for `Cc1nc(C)c(CNC(=O)N2CCc3ccccc3C2CO)s1` (stereo not given) is 23.7%.
In the case of `c1csc(NCc2n[nH]c3c2CCN(CC2CC2)C3)n1`, the cytotoxicity at 10 µM was -0.733%.
The figure for `CCSCCNC(=O)c1cnc(-c2ccccc2)nc1O` is -1.54%.
Take `Cn1ccc(C(=O)NC2CCC23CCN(C(=O)C2CCOCC2)CC3)c1` (stereo not given): the cytotoxicity at 10 µM is -81.4%.
For the compound `CN(C(=O)C1CCCC1)C(c1cccc(F)c1)c1ccccn1` (stereo not given), the cytotoxicity at 10 µM turned out to be 6.07%.
As for `CN(C)C1CCCN(C(=O)NCCC(C)(C)C)C1` (stereo not given), the cytotoxicity at 10 µM was -0.317%.
The figure for `CC(NC(=O)N1CCNC(=O)CC1)c1c(F)cccc1Cl` (stereo not given) is -1.66%; for `Nc1nccnc1C1CN(Cc2ccc(OCC(=O)O)cc2)CCO1` (stereo not given) it is -2.11%.
As for `COC[C@]12COC[C@H]1CN(C(=O)C1CC(F)(F)C1)C2`, the figure is 5.83%; as for `Cc1cc(N2CCN(C(=O)[C@@H]3C[C@H]4C=C[C@@H]3C4)CC2)nc2ccccc12`, -5.71%.
